Results from the M2OR odorant receptor database.

Key:
Conditions in all cases: stereoisomer not certain
OR1F12P (Homo sapiens) = biological target: T1, OR1F12P (Homo sapiens) (UniProt Q8NHA8)
T1 sequence (whole entry): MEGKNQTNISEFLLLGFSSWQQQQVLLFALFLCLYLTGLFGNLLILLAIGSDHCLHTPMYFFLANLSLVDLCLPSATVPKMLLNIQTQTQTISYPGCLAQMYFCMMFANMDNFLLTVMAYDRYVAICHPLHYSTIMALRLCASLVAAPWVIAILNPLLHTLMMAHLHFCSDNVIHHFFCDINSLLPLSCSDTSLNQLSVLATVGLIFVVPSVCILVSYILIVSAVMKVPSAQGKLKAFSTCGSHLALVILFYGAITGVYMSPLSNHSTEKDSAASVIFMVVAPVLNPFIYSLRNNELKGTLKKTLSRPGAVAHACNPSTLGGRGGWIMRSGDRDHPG
Method in brief: (§1)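 Each entry records the cell line, G-protein, co-transfected protein and tags used. Methods varied with the source, often transient luciferase assays in mammalian cell lines. A receptor–molecule pair is called responsive (active) if the original authors judged its signal statistically different from baseline and non-responsive (inactive) otherwise.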

OR1G1 (Homo sapiens) = biological target: T2, OR1G1 (Homo sapiens) (UniProt P47890)
T2 sequence (whole entry): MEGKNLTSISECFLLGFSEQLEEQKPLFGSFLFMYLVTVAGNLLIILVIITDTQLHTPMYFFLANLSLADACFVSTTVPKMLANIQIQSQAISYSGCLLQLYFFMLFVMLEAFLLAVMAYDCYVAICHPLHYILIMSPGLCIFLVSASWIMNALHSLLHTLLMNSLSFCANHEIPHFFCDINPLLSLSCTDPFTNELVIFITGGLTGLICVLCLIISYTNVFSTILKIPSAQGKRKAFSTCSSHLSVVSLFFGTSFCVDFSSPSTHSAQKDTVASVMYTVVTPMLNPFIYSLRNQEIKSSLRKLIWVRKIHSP
Method in brief: as §1

OR1I1 (Homo sapiens) = biological target: T3, OR1I1 (Homo sapiens) (UniProt O60431)
T3 sequence (whole entry): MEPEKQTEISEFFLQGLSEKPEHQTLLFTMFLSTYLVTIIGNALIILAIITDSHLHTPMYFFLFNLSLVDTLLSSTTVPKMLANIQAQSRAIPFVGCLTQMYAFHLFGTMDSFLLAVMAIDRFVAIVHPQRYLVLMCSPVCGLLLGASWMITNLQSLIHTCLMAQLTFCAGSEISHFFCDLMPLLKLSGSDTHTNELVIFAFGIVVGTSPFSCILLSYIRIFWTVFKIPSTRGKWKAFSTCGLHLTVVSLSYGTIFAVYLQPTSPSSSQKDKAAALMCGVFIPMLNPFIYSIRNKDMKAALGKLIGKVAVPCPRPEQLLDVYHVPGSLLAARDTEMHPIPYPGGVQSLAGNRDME
Method in brief: as §1

OR1J1 (Homo sapiens) = biological target: T4, OR1J1 (Homo sapiens) (UniProt Q8NGS3)
T4 sequence (whole entry): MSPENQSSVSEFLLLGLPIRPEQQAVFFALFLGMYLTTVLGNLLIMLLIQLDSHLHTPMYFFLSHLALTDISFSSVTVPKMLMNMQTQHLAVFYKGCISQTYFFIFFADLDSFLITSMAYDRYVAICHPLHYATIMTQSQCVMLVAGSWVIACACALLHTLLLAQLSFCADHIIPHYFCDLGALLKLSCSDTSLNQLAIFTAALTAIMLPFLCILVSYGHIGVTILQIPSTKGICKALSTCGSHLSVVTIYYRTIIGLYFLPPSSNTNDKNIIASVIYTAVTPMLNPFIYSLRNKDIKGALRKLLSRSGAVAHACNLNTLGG
Method in brief: as §1

OR1K1 (Homo sapiens) = biological target: T5, OR1K1 (Homo sapiens) (UniProt Q8NGR3)
T5 sequence (whole entry): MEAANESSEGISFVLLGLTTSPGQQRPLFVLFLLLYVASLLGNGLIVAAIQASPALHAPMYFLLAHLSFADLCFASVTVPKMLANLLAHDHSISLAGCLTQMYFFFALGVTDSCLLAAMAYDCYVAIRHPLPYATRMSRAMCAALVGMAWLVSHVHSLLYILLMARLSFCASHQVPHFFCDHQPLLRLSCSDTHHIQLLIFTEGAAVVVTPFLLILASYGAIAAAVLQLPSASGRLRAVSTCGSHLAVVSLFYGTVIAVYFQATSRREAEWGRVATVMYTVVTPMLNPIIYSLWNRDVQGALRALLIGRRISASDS
Method in brief: as §1

OR1L1 (Homo sapiens) = biological target: T6, OR1L1 (Homo sapiens) (UniProt Q8NH94)
T6 sequence (whole entry): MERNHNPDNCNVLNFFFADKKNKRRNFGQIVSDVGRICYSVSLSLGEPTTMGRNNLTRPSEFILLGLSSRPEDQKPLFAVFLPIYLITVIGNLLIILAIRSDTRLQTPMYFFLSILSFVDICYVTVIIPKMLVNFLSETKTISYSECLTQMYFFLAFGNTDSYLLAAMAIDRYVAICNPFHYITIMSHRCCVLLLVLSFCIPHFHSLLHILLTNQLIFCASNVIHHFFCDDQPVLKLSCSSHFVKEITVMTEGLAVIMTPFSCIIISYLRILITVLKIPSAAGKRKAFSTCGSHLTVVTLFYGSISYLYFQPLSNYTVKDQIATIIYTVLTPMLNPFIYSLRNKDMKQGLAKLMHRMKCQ
Method in brief: as §1

OR1L3 (Homo sapiens) = biological target: T7, OR1L3 (Homo sapiens) (UniProt Q8NH93)
T7 sequence (whole entry): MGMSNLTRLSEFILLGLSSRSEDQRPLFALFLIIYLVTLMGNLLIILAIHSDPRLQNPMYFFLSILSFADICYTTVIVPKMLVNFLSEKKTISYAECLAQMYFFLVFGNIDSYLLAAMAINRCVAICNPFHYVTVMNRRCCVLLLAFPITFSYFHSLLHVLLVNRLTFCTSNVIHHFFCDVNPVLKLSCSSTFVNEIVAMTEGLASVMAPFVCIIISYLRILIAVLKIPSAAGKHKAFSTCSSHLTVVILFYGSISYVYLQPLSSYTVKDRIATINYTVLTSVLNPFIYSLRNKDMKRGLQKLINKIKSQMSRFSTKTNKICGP
Method in brief: as §1

OR1L4 (Homo sapiens) = biological target: T8, OR1L4 (Homo sapiens) (UniProt Q8NGR5)
T8 sequence (whole entry): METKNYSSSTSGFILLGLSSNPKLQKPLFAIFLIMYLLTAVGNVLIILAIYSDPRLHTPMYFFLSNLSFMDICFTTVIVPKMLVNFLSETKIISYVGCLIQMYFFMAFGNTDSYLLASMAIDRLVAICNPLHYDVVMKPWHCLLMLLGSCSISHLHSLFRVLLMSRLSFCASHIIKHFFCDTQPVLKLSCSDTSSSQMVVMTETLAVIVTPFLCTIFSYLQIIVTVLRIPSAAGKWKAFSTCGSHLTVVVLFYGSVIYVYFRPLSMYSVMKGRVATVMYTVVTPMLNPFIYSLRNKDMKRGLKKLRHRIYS
Method in brief: as §1

OR1L6 (Homo sapiens) = biological target: T9, OR1L6 (Homo sapiens) (UniProt Q8NGR2)
T9 sequence (whole entry): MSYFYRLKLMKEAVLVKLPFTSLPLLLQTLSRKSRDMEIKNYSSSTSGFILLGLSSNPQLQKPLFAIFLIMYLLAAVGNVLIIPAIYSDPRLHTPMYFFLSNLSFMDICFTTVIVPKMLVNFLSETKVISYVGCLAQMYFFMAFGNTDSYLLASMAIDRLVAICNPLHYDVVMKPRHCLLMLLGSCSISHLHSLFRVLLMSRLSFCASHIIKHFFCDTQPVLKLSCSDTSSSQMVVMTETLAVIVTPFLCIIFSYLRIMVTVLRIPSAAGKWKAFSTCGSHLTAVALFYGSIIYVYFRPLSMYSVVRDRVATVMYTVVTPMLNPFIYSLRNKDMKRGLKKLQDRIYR
Method in brief: as §1

OR1L8 (Homo sapiens) = biological target: T10, OR1L8 (Homo sapiens) (UniProt Q8NGR8)
T10 sequence (whole entry): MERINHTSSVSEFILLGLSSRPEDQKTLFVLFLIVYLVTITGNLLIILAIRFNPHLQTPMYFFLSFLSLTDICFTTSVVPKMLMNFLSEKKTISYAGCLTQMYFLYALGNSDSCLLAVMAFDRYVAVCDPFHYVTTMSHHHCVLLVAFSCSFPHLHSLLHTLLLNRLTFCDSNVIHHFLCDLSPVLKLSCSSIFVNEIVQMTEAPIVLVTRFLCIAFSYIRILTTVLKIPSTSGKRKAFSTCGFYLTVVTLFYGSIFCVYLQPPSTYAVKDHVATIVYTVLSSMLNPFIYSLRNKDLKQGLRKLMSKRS
Method in brief: as §1

OR1M1 (Homo sapiens) = biological target: T11, OR1M1 (Homo sapiens) (UniProt Q8NGA1)
T11 sequence (whole entry): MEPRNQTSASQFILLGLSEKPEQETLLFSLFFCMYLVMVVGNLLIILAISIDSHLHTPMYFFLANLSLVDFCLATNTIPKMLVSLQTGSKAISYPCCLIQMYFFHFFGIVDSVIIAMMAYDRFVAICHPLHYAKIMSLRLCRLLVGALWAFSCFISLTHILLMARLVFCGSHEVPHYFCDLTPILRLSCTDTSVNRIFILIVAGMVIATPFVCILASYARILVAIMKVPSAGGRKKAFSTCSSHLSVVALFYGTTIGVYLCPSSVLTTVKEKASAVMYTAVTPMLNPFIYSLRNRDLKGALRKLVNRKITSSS
Method in brief: as §1

OR1N1 (Homo sapiens) = biological target: T12, OR1N1 (Homo sapiens) (UniProt Q8NGS0)
T12 sequence (whole entry): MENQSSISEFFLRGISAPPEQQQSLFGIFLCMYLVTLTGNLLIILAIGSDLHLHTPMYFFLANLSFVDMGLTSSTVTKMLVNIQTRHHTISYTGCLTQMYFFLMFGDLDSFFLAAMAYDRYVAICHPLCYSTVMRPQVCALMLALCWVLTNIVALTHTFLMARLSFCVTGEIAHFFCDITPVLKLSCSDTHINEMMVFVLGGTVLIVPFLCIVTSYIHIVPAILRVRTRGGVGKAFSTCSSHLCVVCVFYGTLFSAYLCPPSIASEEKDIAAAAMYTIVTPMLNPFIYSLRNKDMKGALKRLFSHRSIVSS
Method in brief: as §1

Measured: odorant receptor agonist call

CC(=O)c1c(C)c([N+](=O)[O-])c(C(C)(C)C)c([N+](=O)[O-])c1C
inactive: all assays above

c1ccc2ncccc2c1
active: OR1G1 (Homo sapiens)
